In ChEMBL document CHEMBL1687785, “ampG gene of Pseudomonas aeruginosa and its role in β-lactamase expression” (2010):
≈ marks a conversion by molar mass, not a printed value.

Legend:
Type in all cases: functional
[1] = system: Pseudomonas aeruginosa; assay: Antimicrobial activity against ampG deficient Pseudomonas aeruginosa PAO1 after 16 to 20 hrs by broth microdilution method
Procedure, shortened: (§1)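 CLSI broth microdilution in Mueller-Hinton broth, serial 2-fold antibiotic dilutions. Inoculum about 10^4 cells per well, taken from starter cultures grown to OD600 0.5. MIC was the lowest antibiotic concentration preventing growth after 16 to 20 h at 37°C. Each MIC was determined in triplicate.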

[2] = system: Pseudomonas aeruginosa; assay: Antimicrobial activity against ampG deficient Pseudomonas aeruginosa PAK after 16 to 20 hrs by broth microdilution method; procedure, shortened: as §1
[3] = system: Pseudomonas aeruginosa; assay: Antimicrobial activity against ampG deficient Pseudomonas aeruginosa PAK harboring pZY0901 conferring resistance to gentamycin after 16 to 20 hrs by broth microdilution method; procedure, shortened: as §1
[4] = system: Pseudomonas aeruginosa; assay: Antimicrobial activity against ampD, ampDh2, ampDh3 and ampG deficient Pseudomonas aeruginosa PAO1 harboring pZY0901 conferring resistance to gentamycin after 16 to 20 hrs by broth microdilution method; procedure, shortened: as §1
[5] = system: Pseudomonas aeruginosa; assay: Antimicrobial activity against Pseudomonas aeruginosa PAO1 after 16 to 20 hrs by broth microdilution method in presence of 120 uM carbonyl cyanide m-chlorophenyl-hydrazone
Procedure, shortened: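 CLSI broth microdilution in Mueller-Hinton broth with CCCP added from a 10 mM DMSO stock to 120 μM final, alongside 2-fold serial antibiotic dilutions. Inoculum from starter cultures grown to OD600 0.5. MIC is the lowest concentration preventing growth after 16-20 h at 37°C. Triplicate.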

[6] = system: Pseudomonas aeruginosa; assay: Antimicrobial activity against ampD, ampDh2, ampDh3 deficient Pseudomonas aeruginosa PAO1 after 16 to 20 hrs by broth microdilution method in presence of 120 uM carbonyl cyanide m-chlorophenyl-hydrazone
Procedure, shortened: (§2)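 CLSI broth microdilution in Mueller-Hinton broth with serial antibiotic dilutions. CCCP was added from a 10 mM DMSO stock to 120 μM final, then the bacterial culture was added as inoculum (about 10^4 cells from OD600 0.5 starter cultures). MIC was the lowest concentration preventing growth after 16 to 20 h at 37°C, run in triplicate.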

[7] = system: Pseudomonas aeruginosa; assay: Antimicrobial activity against ampGh1 deficient Pseudomonas aeruginosa PAK after 16 to 20 hrs by broth microdilution method in presence of 120 uM carbonyl cyanide m-chlorophenyl-hydrazone; procedure, shortened: as §2
[8] = system: Pseudomonas aeruginosa; assay: Antimicrobial activity against ampD, ampDh2, ampDh3 and ampG deficient Pseudomonas aeruginosa PAO1 harboring pZY0901 conferring resistance to gentamycin after 16 to 20 hrs by broth microdilution method in presence of 120 uM carbonyl cyanide m-chlorophenyl-hydrazone; procedure, shortened: as §2
[9] = system: Pseudomonas aeruginosa; assay: Antimicrobial activity against Pseudomonas aeruginosa isolate 2 obtained from cystic fibrosis patients after 16 to 20 hrs by broth microdilution method; procedure, shortened: as §1

In the case of `CC1(C)S[C@@H]2[C@H](NC(=O)[C@H](N)c3ccccc3)C(=O)N2[C@H]1C(=O)O` [AMPICILLIN], the MIC [1] is reported as 32 µg/mL (≈ 91.6 µM), the MIC [2] is reported as 32 µg/mL (≈ 91.6 µM) and the MIC [3] is reported as 512 µg/mL (≈ 1470 µM). It also gave an MIC [4] of 1020 µg/mL (≈ 2930 µM), an MIC [5] of 128 µg/mL and an MIC [6] of 64 µg/mL. The MIC [7] was 256 µg/mL, the MIC [8] was 32 µg/mL and the MIC [9] was 256 µg/mL (≈ 733 µM).
